Test results as given in ChEMBL document CHEMBL1955823, “Imidazo[1,2-a]pyrazines as novel PI3K inhibitors” (Bioorg Med Chem Lett, 2012).

Columns and labels:
[1] = target: Serine/threonine-protein kinase mTOR (Homo sapiens, UniProt P42345); assay: Inhibition of mTOR
In short: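 mTOR (FRAP1) kinase assay using GFP-4E-BP1 substrate and a Tb-labelled anti-phospho-4E-BP1 (Thr46) antibody in a TR-FRET format, under the manufacturer's conditions; averages of two independent experiments run in duplicate.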

[2] = target: PI3-kinase p110-alpha/p85-alpha (Homo sapiens, UniProt P42336); assay: Inhibition of human PI3K p110alpha/p85alpha; type: protein-complex assay; settings: read-out: Ki(app)
[3] = target: PI3K p110 beta/p85 alpha (Homo sapiens, UniProt P42338); assay: Inhibition of human PI3K p110beta/p85alpha; type: protein-complex assay; settings: read-out: Ki(app)
[4] = target: Phosphatidylinositol 4,5-bisphosphate 3-kinase catalytic subunit gamma isoform (Homo sapiens, UniProt P48736); assay: Inhibition of human PI3K p110gamma; settings: read-out: Ki(app)
[5] = species: Homo sapiens; assay: Selectivity ratio of Kiapp for human PI3K p110alpha/p85alpha to Kiapp for human PI3K p110delta/p85alpha
[6] = target: RAC-alpha serine/threonine-protein kinase (Homo sapiens) (UniProt P31749); assay: Inhibition of AKT1 at 5 to 10 uM
Sequence of RAC-alpha serine/threonine-protein kinase (Homo sapiens) (P31749 whole entry): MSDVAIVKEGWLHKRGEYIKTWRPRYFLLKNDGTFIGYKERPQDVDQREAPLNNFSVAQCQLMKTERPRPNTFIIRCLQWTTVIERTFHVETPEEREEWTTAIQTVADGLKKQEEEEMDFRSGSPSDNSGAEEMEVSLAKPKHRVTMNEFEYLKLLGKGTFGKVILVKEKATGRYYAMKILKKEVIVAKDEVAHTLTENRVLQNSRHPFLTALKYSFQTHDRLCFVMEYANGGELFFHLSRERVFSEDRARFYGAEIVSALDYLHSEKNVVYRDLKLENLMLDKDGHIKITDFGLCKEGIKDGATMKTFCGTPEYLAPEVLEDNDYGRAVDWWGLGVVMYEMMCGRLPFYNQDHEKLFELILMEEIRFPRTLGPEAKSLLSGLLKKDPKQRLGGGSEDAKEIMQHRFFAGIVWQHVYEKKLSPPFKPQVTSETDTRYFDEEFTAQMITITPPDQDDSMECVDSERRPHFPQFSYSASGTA

[7] = target: T1, NUAK family SNF1-like kinase 1 (Homo sapiens) (UniProt O60285); assay: Inhibition of ARK5 at 5 to 10 uM
T1 sequence (whole entry): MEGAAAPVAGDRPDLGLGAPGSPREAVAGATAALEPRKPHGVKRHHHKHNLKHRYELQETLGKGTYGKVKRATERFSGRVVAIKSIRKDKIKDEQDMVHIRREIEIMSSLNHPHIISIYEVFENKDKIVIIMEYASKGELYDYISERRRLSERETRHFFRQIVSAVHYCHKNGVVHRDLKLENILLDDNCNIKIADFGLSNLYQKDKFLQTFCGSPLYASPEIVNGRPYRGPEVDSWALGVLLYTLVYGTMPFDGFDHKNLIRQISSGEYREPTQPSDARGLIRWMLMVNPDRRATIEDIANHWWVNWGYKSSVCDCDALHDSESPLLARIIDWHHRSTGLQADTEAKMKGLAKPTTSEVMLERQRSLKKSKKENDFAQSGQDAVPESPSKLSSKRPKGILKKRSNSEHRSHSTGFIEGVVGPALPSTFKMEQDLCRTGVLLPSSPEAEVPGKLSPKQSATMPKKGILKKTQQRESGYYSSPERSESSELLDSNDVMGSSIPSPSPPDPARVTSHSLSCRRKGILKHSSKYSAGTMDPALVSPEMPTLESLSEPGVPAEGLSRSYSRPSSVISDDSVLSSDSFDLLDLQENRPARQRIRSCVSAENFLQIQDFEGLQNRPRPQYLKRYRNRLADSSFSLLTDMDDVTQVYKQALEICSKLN

[8] = target: Casein kinase I isoform alpha (Homo sapiens) (UniProt P48729); assay: Inhibition of CK1alpha1 at 5 to 10 uM
Sequence of Casein kinase I isoform alpha (Homo sapiens) (P48729 2-337 limits assumed): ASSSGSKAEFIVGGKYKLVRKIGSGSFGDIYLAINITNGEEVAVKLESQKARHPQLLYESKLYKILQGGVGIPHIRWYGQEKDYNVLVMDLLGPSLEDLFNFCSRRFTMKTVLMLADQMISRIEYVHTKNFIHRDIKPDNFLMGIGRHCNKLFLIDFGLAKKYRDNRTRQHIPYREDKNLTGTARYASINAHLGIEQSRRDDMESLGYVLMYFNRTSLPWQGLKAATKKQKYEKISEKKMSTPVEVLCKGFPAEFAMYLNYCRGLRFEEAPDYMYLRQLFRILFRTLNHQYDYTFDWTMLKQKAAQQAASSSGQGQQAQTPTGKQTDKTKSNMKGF

[9] = target: Dual specificity tyrosine-phosphorylation-regulated kinase 1A (Homo sapiens) (UniProt Q13627); assay: Inhibition of DYRK1A at 5 to 10 uM
[10] = target: Epidermal growth factor receptor (Homo sapiens) (UniProt P00533); assay: Inhibition of EGF-R at 5 to 10 uM
[11] = target: Focal adhesion kinase 1 (Homo sapiens) (UniProt Q05397); assay: Inhibition of FAK at 5 to 10 uM
[12] = target: Fibroblast growth factor receptor 1 (Homo sapiens) (UniProt P11362); assay: Inhibition of FGF-R1 at 5 to 10 uM
Sequence of Fibroblast growth factor receptor 1 (Homo sapiens) (P11362 22-822 limits assumed): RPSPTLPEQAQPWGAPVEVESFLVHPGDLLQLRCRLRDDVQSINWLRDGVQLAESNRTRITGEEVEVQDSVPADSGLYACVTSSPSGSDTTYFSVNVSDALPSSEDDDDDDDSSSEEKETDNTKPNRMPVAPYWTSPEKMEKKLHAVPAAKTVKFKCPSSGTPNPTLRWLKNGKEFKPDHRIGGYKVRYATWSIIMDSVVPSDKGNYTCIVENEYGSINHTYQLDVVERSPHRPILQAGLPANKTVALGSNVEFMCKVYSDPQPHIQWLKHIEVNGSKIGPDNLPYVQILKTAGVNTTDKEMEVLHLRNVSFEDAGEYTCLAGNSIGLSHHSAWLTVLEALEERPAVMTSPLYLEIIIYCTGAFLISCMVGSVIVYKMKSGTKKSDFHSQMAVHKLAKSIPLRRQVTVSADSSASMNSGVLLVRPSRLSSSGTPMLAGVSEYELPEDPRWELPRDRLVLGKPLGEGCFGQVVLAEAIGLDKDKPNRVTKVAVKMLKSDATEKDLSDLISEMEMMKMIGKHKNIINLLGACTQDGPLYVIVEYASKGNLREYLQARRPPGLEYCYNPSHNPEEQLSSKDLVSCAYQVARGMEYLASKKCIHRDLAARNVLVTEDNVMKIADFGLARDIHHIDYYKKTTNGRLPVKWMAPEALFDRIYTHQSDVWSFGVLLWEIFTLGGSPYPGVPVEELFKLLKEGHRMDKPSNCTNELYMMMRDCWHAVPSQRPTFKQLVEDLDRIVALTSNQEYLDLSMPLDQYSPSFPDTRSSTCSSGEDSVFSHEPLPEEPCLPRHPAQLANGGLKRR

[13] = target: Receptor-type tyrosine-protein kinase FLT3 (Homo sapiens) (UniProt P36888); assay: Inhibition of FLT3 at 5 to 10 uM
Sequence of Receptor-type tyrosine-protein kinase FLT3 (Homo sapiens) (P36888 whole entry): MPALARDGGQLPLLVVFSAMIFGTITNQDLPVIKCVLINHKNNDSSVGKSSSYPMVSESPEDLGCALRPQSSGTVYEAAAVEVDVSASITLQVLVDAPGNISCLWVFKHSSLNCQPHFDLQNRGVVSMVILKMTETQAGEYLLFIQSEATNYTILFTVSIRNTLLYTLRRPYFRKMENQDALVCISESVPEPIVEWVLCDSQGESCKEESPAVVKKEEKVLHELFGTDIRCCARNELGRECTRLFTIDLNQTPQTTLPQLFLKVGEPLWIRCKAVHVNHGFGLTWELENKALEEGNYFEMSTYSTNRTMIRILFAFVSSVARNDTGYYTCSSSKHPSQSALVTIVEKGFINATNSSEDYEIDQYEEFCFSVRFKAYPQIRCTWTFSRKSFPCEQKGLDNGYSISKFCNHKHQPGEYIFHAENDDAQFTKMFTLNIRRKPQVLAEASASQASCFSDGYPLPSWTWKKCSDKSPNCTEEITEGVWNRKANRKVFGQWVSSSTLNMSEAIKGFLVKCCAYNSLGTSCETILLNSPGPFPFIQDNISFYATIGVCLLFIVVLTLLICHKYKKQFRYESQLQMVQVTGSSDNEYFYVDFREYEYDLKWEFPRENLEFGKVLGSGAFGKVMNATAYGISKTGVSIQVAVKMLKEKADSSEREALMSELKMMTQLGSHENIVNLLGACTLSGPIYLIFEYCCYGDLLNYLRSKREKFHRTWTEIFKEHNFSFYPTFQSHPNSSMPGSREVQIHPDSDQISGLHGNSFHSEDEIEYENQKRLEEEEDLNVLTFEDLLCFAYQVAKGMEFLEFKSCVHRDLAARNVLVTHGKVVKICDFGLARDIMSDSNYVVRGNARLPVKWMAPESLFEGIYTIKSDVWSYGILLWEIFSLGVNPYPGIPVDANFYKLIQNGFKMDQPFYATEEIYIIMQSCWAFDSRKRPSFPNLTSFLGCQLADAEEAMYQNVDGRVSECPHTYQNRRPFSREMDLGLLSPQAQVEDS

[14] = target: Insulin-like growth factor 1 receptor (Homo sapiens) (UniProt P08069); assay: Inhibition of IGF1-R at 5 to 10 uM
Sequence of Insulin-like growth factor 1 receptor (Homo sapiens) (P08069 31-736 limits assumed): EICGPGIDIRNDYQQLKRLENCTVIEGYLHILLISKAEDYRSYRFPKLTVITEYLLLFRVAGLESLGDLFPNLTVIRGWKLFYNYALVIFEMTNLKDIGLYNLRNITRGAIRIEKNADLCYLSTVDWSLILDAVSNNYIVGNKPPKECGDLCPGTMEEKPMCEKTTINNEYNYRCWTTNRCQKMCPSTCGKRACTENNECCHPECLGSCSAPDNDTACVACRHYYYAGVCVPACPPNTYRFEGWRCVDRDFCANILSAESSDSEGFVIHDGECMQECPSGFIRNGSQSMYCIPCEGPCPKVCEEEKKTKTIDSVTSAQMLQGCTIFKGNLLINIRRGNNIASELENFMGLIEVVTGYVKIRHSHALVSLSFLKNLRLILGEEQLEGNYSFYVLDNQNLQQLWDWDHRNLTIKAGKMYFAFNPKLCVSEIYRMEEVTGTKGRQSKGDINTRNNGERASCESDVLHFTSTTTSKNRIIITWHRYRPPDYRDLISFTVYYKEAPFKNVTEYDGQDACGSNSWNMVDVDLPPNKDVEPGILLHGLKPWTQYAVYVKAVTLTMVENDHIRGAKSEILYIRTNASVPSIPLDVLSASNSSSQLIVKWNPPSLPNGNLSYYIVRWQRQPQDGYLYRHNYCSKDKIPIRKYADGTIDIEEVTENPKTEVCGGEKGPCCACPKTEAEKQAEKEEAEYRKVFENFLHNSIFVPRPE
Sequence of Insulin-like growth factor 1 receptor (Homo sapiens) (P08069 741-1367 limits assumed): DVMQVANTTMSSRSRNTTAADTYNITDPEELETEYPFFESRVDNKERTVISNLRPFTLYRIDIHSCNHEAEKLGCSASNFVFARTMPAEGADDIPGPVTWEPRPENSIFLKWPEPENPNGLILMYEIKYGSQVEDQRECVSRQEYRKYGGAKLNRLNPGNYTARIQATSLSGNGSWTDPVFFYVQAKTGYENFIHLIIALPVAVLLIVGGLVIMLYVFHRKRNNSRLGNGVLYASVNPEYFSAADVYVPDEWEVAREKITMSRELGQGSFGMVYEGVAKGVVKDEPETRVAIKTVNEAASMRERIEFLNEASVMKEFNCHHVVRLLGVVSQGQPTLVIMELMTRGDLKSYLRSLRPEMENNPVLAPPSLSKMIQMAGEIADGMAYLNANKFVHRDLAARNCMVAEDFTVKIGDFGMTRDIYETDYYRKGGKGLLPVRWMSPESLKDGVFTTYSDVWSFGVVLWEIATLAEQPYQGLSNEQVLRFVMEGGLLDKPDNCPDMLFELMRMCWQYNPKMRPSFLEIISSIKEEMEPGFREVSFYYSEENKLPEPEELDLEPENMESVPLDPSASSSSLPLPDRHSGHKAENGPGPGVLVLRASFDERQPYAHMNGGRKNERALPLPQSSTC

[15] = target: Mitogen-activated protein kinase 8 (Homo sapiens) (UniProt P45983); assay: Inhibition of JNK1 at 5 to 10 uM
Sequence of Mitogen-activated protein kinase 8 (Homo sapiens) (P45983 whole entry): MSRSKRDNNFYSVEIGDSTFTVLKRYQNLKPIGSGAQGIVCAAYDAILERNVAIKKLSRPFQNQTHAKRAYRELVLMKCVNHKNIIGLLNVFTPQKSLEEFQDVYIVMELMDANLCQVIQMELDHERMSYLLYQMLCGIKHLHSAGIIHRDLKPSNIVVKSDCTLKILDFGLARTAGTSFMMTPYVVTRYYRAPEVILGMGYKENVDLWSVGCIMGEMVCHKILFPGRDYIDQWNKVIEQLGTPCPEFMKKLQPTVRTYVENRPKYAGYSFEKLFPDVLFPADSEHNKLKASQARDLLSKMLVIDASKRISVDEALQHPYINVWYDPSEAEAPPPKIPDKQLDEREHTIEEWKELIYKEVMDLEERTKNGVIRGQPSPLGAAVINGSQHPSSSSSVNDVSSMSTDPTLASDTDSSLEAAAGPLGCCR

[16] = target: Mast/stem cell growth factor receptor Kit (Homo sapiens) (UniProt P10721); assay: Inhibition of KIT at 5 to 10 uM
[17] = target: Dual specificity mitogen-activated protein kinase kinase 1 (Homo sapiens) (UniProt Q02750); assay: Inhibition of MEK1 at 5 to 10 uM
[18] = target: Hepatocyte growth factor receptor (Homo sapiens) (UniProt P08581); assay: Inhibition of MET at 5 to 10 uM
[19] = target: T2, Serine/threonine-protein kinase 4 (Homo sapiens) (UniProt Q13043); assay: Inhibition of MST1 at 5 to 10 uM
T2 sequence (whole entry): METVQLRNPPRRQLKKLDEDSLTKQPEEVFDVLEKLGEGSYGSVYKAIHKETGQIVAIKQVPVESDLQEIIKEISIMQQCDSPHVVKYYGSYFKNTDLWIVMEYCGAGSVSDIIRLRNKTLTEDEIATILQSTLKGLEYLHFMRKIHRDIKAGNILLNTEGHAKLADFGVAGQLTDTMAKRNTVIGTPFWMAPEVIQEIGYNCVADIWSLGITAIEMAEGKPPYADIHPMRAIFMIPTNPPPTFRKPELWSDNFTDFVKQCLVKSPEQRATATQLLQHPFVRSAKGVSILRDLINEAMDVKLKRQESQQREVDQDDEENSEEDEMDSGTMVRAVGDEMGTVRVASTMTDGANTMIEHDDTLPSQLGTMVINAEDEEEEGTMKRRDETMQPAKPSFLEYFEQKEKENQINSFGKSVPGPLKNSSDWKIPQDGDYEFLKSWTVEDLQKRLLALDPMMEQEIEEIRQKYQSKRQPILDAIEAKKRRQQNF

[20] = target: Serine/threonine-protein kinase PAK 1 (Homo sapiens) (UniProt Q13153); assay: Inhibition of PAK1 at 5 to 10 uM
Sequence of Serine/threonine-protein kinase PAK 1 (Homo sapiens) (Q13153 whole entry): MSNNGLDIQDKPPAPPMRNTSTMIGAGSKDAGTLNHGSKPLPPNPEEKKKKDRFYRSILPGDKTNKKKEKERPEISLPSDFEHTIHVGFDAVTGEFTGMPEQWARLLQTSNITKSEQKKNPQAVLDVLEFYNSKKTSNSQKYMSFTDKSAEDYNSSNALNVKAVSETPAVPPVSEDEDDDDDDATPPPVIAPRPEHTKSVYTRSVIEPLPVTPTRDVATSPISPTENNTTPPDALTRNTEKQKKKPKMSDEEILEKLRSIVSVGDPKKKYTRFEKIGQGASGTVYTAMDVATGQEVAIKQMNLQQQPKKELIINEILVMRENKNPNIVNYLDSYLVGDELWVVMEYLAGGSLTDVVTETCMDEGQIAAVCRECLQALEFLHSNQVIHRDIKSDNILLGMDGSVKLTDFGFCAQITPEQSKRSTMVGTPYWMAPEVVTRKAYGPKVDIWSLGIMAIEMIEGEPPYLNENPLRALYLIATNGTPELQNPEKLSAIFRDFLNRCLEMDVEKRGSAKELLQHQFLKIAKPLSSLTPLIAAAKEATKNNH

[21] = Inhibition of PDGFR at 5 to 10 uM
[22] = target: T3, Serine/threonine-protein kinase Sgk1 (Homo sapiens) (UniProt O00141); assay: Inhibition of SGK1 at 5 to 10 uM
T3 sequence (whole entry): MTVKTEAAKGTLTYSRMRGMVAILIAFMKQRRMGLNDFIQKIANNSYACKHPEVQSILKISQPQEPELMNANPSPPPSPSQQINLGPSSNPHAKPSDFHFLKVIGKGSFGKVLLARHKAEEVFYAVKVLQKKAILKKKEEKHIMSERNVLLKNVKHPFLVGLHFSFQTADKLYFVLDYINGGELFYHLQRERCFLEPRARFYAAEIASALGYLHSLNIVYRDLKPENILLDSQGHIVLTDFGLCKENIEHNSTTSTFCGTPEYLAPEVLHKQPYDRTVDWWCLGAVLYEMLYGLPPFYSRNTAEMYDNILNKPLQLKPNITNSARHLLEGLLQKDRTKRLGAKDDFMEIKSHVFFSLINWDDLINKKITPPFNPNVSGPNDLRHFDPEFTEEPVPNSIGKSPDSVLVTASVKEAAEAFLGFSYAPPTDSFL

IC50 [1]	Ki [3]	Ki [4]	inhibition [6]	inhibition [7]	inhibition [8]	inhibition [9]	inhibition [10]	inhibition [11]	inhibition [12]	inhibition [13]	inhibition [14]	inhibition [15]	inhibition [16]	inhibition [17]	inhibition [18]	inhibition [19]	inhibition [20]	inhibition [21]	inhibition [22]	Compound	other results
> 10000 nM	> 500 nM	> 500 nM	50%	< 50%	< 50%	< 50%	< 50%	50%	< 50%	< 50%	< 50%	< 50%	< 50%	< 50%	< 50%	< 50%	< 50%	< 50%	< 50%	O=C(NCCN1CCOCC1)c1cn2cc(-c3cccc4[nH]ncc34)nc(N3CCOCC3)c2n1	Ki [2]: 65 nM; Ratio Ki(app) [5]: 10
> 10000 nM	> 500 nM	> 500 nM	50%	< 50%	< 50%	< 50%	< 50%	50%	< 50%	< 50%	< 50%	< 50%	< 50%	< 50%	< 50%	< 50%	< 50%	< 50%	< 50%	CS(=O)(=O)N1CCN(Cc2cn3c(Cl)c(-c4cccc5[nH]ncc45)nc(N4CCOCC4)c3n2)CC1	Ki [2]: 210 nM; Ratio Ki(app) [5]: 3.2
> 10000 nM	> 500 nM	> 500 nM	50%	< 50%	< 50%	< 50%	< 50%	50%	< 50%	< 50%	< 50%	< 50%	< 50%	< 50%	< 50%	< 50%	< 50%	< 50%	< 50%	COCCCNC(=O)c1cn2cc(-c3cccc4[nH]ncc34)nc(N3CCOCC3)c2n1	Ki [2]: 60 nM; Ratio Ki(app) [5]: 21.4
> 10000 nM	> 500 nM	> 500 nM	< 50%	< 50%	< 50%	< 50%	< 50%	50%	< 50%	< 50%	< 50%	< 50%	< 50%	< 50%	< 50%	< 50%	< 50%	< 50%	< 50%	CS(=O)(=O)N1CCN(Cc2cn3cc(-c4cccc5[nH]ncc45)nc(N4CCOCC4)c3n2)CC1	
> 10000 nM	> 500 nM	> 500 nM	50%	< 50%	< 50%	< 50%	< 50%	50%	< 50%	< 50%	< 50%	< 50%	< 50%	< 50%	< 50%	< 50%	< 50%	< 50%	< 50%	CS(=O)(=O)N1CCN(Cc2cn3c(C#N)c(-c4cccc5[nH]ncc45)nc(N4CCOCC4)c3n2)CC1	Ki [2]: 410 nM; Ratio Ki(app) [5]: 9.5
> 10000 nM	> 500 nM	> 500 nM	50%	< 50%	< 50%	< 50%	< 50%	50%	< 50%	< 50%	< 50%	< 50%	< 50%	< 50%	< 50%	< 50%	< 50%	< 50%	< 50%	CNC(=O)c1cn2cc(-c3cccc4[nH]ncc34)nc(N3CCOCC3)c2n1	Ki [2]: 102 nM; Ratio Ki(app) [5]: 6
> 10000 nM	> 500 nM	> 500 nM	50%	< 50%	< 50%	< 50%	< 50%	50%	< 50%	< 50%	< 50%	< 50%	< 50%	< 50%	< 50%	< 50%	< 50%	< 50%	< 50%	CS(=O)(=O)N1CCN(Cc2nc3c(N4CCOCC4)nc(-c4cccc5[nH]ncc45)cn3c2Br)CC1	Ki [2]: 86 nM; Ratio Ki(app) [5]: 10.8
> 10000 nM	> 500 nM	> 500 nM	50%	< 50%	< 50%	< 50%	< 50%	50%	< 50%	< 50%	< 50%	< 50%	< 50%	< 50%	< 50%	< 50%	< 50%	< 50%	< 50%	CN(C)CCCNC(=O)c1cn2cc(-c3cccc4[nH]ncc34)nc(N3CCOCC3)c2n1	Ki [2]: 44 nM; Ratio Ki(app) [5]: 12.2
